The source of these data is ChEMBL document CHEMBL1156948, “Statistical molecular design of a focused salicylidene acylhydrazide library and multivariate QSAR of inhibition of type III secretion in the Gram-negative bacterium Yersinia” (Bioorg Med Chem, 2010).

Data set [1] has as its system Escherichia coli. As to the kind of experiment: Antibacterial activity against Escherichia coli DH5[alpha] at 100 uM after 23 hrs by broth dilution assay. It is filed as functional, organism-based. Summed up: (§1)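 Overnight LB culture of E. coli DH5α grown at 37 °C, diluted to OD600 0.1 in LB with 2.5 mM CaCl2; compound added from DMSO stock to final 50 or 100 µM. Incubated at 37 °C with absorbance at 595 nm followed over 23 h.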
(In general: In broth dilution the organism is exposed to a series of concentrations in liquid medium.)

In data set [2] the test system is Yersinia pseudotuberculosis YPIII. As to the kind of experiment: Inhibition of T3S in Yersinia pseudotuberculosis YPIII expressing yopE-luxAB at 100 uM after 3 hrs by luciferase reporter gene assay. Summed up:
(§2)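 Strain YPIII pIB102 (yopE-luxAB) grown overnight at room temperature in BHI with 5 mM EGTA and 20 mM MgCl2 (calcium depletion), adjusted to OD600 0.088–0.095. Compound added from DMSO at 1.56–200 µM final (eight concentrations). Shaken 1 h at room temperature, then 2 h at 37 °C. Decanal added and light emission read immediately. Triplicates, repeated at least three times.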
In general terms: A reporter such as luciferase makes a cellular process visible.

For data set [3] the test system is unchanged. In words: Inhibition of T3S in Yersinia pseudotuberculosis YPIII expressing yopE-luxAB at 25 uM after 3 hrs by luciferase reporter gene assay. Summed up: as §2
For data set [4] the test system is unchanged. As to the kind of experiment: Inhibition of T3S in Yersinia pseudotuberculosis YPIII expressing yopE-luxAB at 1.56 uM after 3 hrs by luciferase reporter gene assay. Summed up:
as §2

For data set [5] the test system is unchanged. As to the kind of experiment: Inhibition of T3S in Yersinia pseudotuberculosis YPIII expressing yopE-luxAB at 3.13 uM after 3 hrs by luciferase reporter gene assay. Summed up:
as §2

The nature of data set [6]: Cytotoxicity against human HeLa 229 cells assessed as cell viability at 25 uM after 28 hrs using resazurin staining by fluorescence microscopy. To be noted: read-out: Activity. It is filed as cell-based. Summed up: (§3)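 HeLa 229 viability measured at 50 and 25 µM using resazurin added 4 h before read-out; cell-free wells with medium plus compound exclude chemical reduction of resazurin. Scored relative to DMSO control, plus microscopic scoring; non-toxic defined as at least 70% viability versus control. Triplicates, repeated at least three times.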

Data set [7] concerns Yersinia pseudotuberculosis YPIII. In words: Inhibition of T3S in Yersinia pseudotuberculosis YPIII expressing yopE-luxAB at 6.25 uM after 3 hrs by luciferase reporter gene assay. Summed up:
as §2

For data set [8], the system named is Yersinia pseudotuberculosis. In words: Antibacterial activity against Yersinia pseudotuberculosis expressing pIB102 at 50 uM after 23 hrs by broth dilution assay. In kind it is functional, organism-based. Summed up: (§4)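 Wild-type pIB102 grown overnight in LB at room temperature, diluted to OD600 = 0.1 in LB with 2.5 mM CaCl2. Compound added from DMSO stock to final 50 and 100 µM. Incubated at 37 °C with absorbance at 595 nm read over 23 h.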

The subject of data set [9] is Escherichia coli. In words: Antibacterial activity against Escherichia coli DH5[alpha] at 50 uM after 23 hrs by broth dilution assay. In kind it is functional, organism-based. Summed up: as §1
The test system of data set [10] is Yersinia pseudotuberculosis YPIII. As to the kind of experiment: Inhibition of T3S in Yersinia pseudotuberculosis YPIII expressing yopE-luxAB at 200 uM after 3 hrs by luciferase reporter gene assay. Summed up:
as §2

Data set [11] has the same test system. In words: Inhibition of T3S in Yersinia pseudotuberculosis YPIII expressing yopE-luxAB at 50 uM after 3 hrs by luciferase reporter gene assay. Summed up:
as §2

For data set [12] the test system is unchanged. In words: Inhibition of T3S in Yersinia pseudotuberculosis YPIII expressing yopE-luxAB at 12.5 uM after 3 hrs by luciferase reporter gene assay. Summed up:
as §2

The test system of data set [13] is Yersinia pseudotuberculosis. As to the kind of experiment: Antibacterial activity against Yersinia pseudotuberculosis expressing pIB102 at 100 uM after 23 hrs by broth dilution assay. In kind it is functional, organism-based. Summed up:
as §4

The next data set concerns Chlamydia trachomatis. In words: Antibacterial activity against Chlamydia trachomatis infected in human HeLa 229 cells after 35 hrs by fluorescence microscopy. It is filed as functional. Summed up: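 HeLa 229 monolayers infected with C. trachomatis serovar L2, MOI 0.3; compounds diluted in RPMI 1640 with 10% FCS, 2 mM L-glutamine, 8 µg/mL gentamicin (DMSO final 1%) added 1 h post-infection at 50, 25, 12.5, 6.25, 3.13 µM. 35 h at 37 °C, 5% CO2; methanol fixation, immunostaining, fluorescence microscopy at 200×. MIC = lowest concentration with no intracellular inclusions; duplicates, ≥3 occasions.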

A short description of data set [14]: Cytotoxicity against human HeLa 229 cells assessed as cell viability at 50 uM after 28 hrs using resazurin staining by fluorescence microscopy. In kind it is cell-based. To be noted: read-out: Activity. Summed up:
as §3
A general note: Alamar Blue is a resazurin reagent that responds to reducing activity.

In brackets after ≈: the same amount, converted by molar mass. Activity calls are given as the source filed them.

With `O=C(N/N=C/c1cccc(F)c1O)c1ccc([N+](=O)[O-])cc1`, the result (in the data set on Escherichia coli [1]; in [8]; with Escherichia coli [9]; in data set [13]) was inactive. Also, the inhibition (in general, the change of the read-out against control, counted positive when it falls) came to 20% in [2]; 19% in [3]; 1% in data set [4]; 7% in [5]; 2% in data set [7]; 59% in data set [10]. Also, the inhibition in data set [11] is 28%; in data set [12], 4%. Further, the viability at 28 h, 25 µM in data set [6] was determined as 75%. Also, inhibition of growth in the data set with Chlamydia trachomatis (MIC) required 50 µM (≈ 15.2 µg/mL). In addition, the viability at 28 h, 50 µM in data set [14] was found to be 72%.
For the compound `O=C(N/N=C/c1ccc(Cl)cc1O)c1ccncc1`, the outcome (with Escherichia coli [1]; in data set [8]; in the data set on Escherichia coli [9]; in data set [13]) was inactive. The inhibition was 96% in [2]; 27% in data set [3]; 5% in data set [4]; -1% in data set [5]; 3% in [7]; 95% in data set [10]. Also, the inhibition in [11] stood at 84%; in [12], 4%. The viability at 28 h, 25 µM in [6] was determined as 72%. For the same compound, in the data set on Chlamydia trachomatis, the MIC (in general, the lowest concentration found to suppress growth) is “inactive”. In addition, in data set [14], the viability at 28 h, 50 µM was 67%.
As to `COc1ccc(/C=N/NC(=O)c2sc3ccccc3c2Cl)c(O)c1`, the result (in the data set with Escherichia coli [1]; in [8]; in the data set with Escherichia coli [9]; in data set [13]) was inactive. Moreover, the inhibition in data set [2] was 35%; in data set [3], 15%; in data set [4], -2%; in [5] it was -2%; in [7], 10%; in data set [10], 50%. For the same compound, the inhibition was 27% in [11] and 12% in data set [12].
Consider `O=C(N/N=C/c1cccc(F)c1O)c1cccc(C(F)(F)F)c1`, for which the result (in the data set on Escherichia coli [1]; in data set [8]; with Escherichia coli [9]; in data set [13]) was inactive. For the same compound, the inhibition was 48% in data set [2]; 30% in [3]; -10% in data set [4]; 3% in [5]; 5% in data set [7]; 65% in data set [10]. For the same compound, the inhibition in data set [11] is 32%; in data set [12], 14%.
Turning to `O=C(N/N=C/c1ccc(O)c(O)c1O)c1ccccc1[N+](=O)[O-]`, the result (in the data set with Escherichia coli [1]; in data set [8]; in the data set with Escherichia coli [9]; in data set [13]) was inactive. Further, the inhibition was 74% in data set [2]; 22% in [3]; -8% in data set [4]; 5% in data set [5]; 16% in data set [7]; 96% in [10]. The inhibition in data set [11] came to 36%; in [12], 20%.
On to `COc1ccc(Br)c(/C=N/NC(=O)CC#N)c1O`, for which the result (in the data set with Escherichia coli [1]; in data set [8]; in the data set on Escherichia coli [9]; in data set [13]) was inactive. For the same compound, the inhibition in data set [2] was 57%; in [3], 20%; in data set [4] it was -9%; in data set [5] it was 12%; in data set [7], 17%; in [10] it was 59%. The inhibition in data set [11] turned out to be 25%; in data set [12], 18%.
For `COc1cc([N+](=O)[O-])cc(/C=N/NC(=O)CC#N)c1O`, the result (in the data set with Escherichia coli [1]; in data set [8]; in the data set with Escherichia coli [9]; in data set [13]) was inactive. Besides, the inhibition was 39% in data set [2]; 27% in data set [3]; -4% in data set [4]; 4% in data set [5]; 14% in data set [7]; 43% in [10]. Also, the inhibition worked out at 39% in [11] and 24% in data set [12].
Consider `O=C(N/N=C/c1ccc(Cl)cc1O)c1ccc(Br)cc1`, for which the result (in the data set with Escherichia coli [1]; in data set [8]; in the data set on Escherichia coli [9]; in data set [13]) was inactive. The inhibition was 22% in data set [2]; 29% in [3]; -6% in [4]; 11% in data set [5]; 14% in data set [7]; 10% in data set [10]. Moreover, the inhibition in data set [11] was 27%; in data set [12], 26%.
With `COc1cc(/C=N/NC(=O)c2cccc(C(F)(F)F)c2)c(O)c(OC)c1`, the result (with Escherichia coli [1]; in data set [8]; in the data set with Escherichia coli [9]; in [13]) was inactive. The inhibition in [2] is 74%; in data set [3] it was 39%; in data set [4], -10%; in [5], 10%; in data set [7], 21%; in data set [10], 75%. Moreover, the values for the inhibition in [11] and in [12] were 66% and 24%, respectively.
Consider `COc1cc(Br)cc(/C=N/NC(=O)CCc2ccc(O)cc2)c1O`, for which the result (in the data set on Escherichia coli [1]; in data set [8]; with Escherichia coli [9]; in data set [13]) was inactive. The inhibition in [2] is 36%; in data set [3] it was 18%; in [4], -10%; in data set [5], 3%; in data set [7] it was 9%; in data set [10], 52%. Besides, the inhibition came to 23% in data set [11] and 11% in data set [12].
As for `O=C(N/N=C/c1cc(Cl)cc(Cl)c1O)c1ccccc1[N+](=O)[O-]`, the result (in the data set with Escherichia coli [1]; in [8]; with Escherichia coli [9]; in data set [13]) was inactive. Also, the inhibition was 88% in data set [2]; 18% in data set [3]; -4% in data set [4]; 16% in data set [5]; 8% in data set [7]; 92% in data set [10]. Besides, the inhibition in [11] came to 61%; in data set [12], 4%.
As to `O=C(N/N=C/c1cc(F)cc(Cl)c1O)c1cc(Cl)cc(Cl)c1`, the outcome (in the data set on Escherichia coli [1]; in data set [8]; in the data set with Escherichia coli [9]; in [13]) was inactive. Further, the inhibition in data set [2] was 24%; in [3] it was 11%; in data set [4], -10%; in data set [5], 4%; in data set [7], 12%; in data set [10], 13%. In addition, the figures for the inhibition in [11] and in data set [12] were 19% and 10%, respectively.
`COc1cccc(C(=O)N/N=C/c2cc(OC)cc(OC)c2O)c1`: the result (with Escherichia coli [1]; in data set [8]; in the data set on Escherichia coli [9]; in data set [13]) was inactive. In addition, the inhibition was 63% in data set [2]; 20% in data set [3]; -7% in [4]; 4% in data set [5]; 9% in [7]; 76% in [10]. The inhibition in data set [11] was 43%; in [12], 13%.
